Data published in ChEMBL document CHEMBL1122917, “Vinblastin-23-oyl amino acid derivatives: chemistry, physicochemical data, toxicity, and antitumor activities against P388 and L1210 leukemias” (J Med Chem, 1985).
Several values for one entry are separate records, joined by “and”; a condition that tells them apart may be missing. Equal values may be shown once.

Columns and labels:
[1] = system: Mus musculus; experiment: Number of survivors on 60th day at dose 55 mg/kg/day in 10 mice implanted with P388 leukemia cell line for 1,5,9 scheduled days; 1/10; format: functional
[2] = system: Mus musculus; experiment: Number of survivors on 60th day at dose 55 mg/kg/day in 10 mice implanted with P388 leukemia cell line; 1/10; format: functional
[3] = system: Mus musculus; experiment: Percent increase in life span at dose 65 mg/kg/day in 7 mice implanted with P388 leukemia cell line for 1,8,15 schedule day in Exp-2; format: functional
Summary of the method: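 Female DBA2 mice inoculated iv on day 0 with 10^5 P388 cells; iv dosing of sulfate salts in physiological saline on day 1 only or on days 1, 8 and 15. %ILS from all deaths and survivors as (T/C × 100) − 100, maximal MST 60 days; survivors scored on day 60.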

[4] = system: Mus musculus; experiment: Number of survivors on 30th day at dose 20 mg/kg/day in 10 mice implanted with P388 leukemia cell line; 0/10; format: functional
[5] = system: Mus musculus; experiment: Number of survivors on 30th day at dose 56 mg/kg/day in 10 mice implanted with P388 leukemia cell line; 4/10; format: functional
[6] = system: Mus musculus; experiment: 7 Percent increase in life span at dose 75 mg/kg/day in 7 mice implanted with P388 leukemia cell line for 1,8,15 schedule day in Exp-1; format: functional
[7] = system: Mus musculus; experiment: Number of survivors on 30th day at dose 65 mg/kg/day in 10 mice implanted with P388 leukemia cell line; 7/9; format: functional
[8] = system: Mus musculus; experiment: Number of survivors on 60th day at dose 58 mg/kg/day in 10 mice implanted with P388 leukemia cell line; 0/10; format: functional
[9] = system: Mus musculus; experiment: Percent increase in life span of DBA2 mice after inoculation with L1210 leukemia intravenously at a dose of 58 mg/kg per day; format: functional; settings: route intravenous
[10] = system: Mus musculus; experiment: Number of survivors on 30th day at dose 58 mg/kg/day in 10 mice implanted with P388 leukemia cell line;2/10; format: functional
[11] = system: Mus musculus; experiment: Number of survivors on 60th day at dose 75 mg/kg/day in 7 mice implanted with P388 leukemia cell line for 1,8,15 scheduled days in Exp-2; 2/10; format: functional
[12] = system: Mus musculus; experiment: Number of survivors on 30th day at dose 55 mg/kg/day in 10 mice implanted with P388 leukemia cell line; 7/10; format: functional
[13] = system: Mus musculus; experiment: Number of survivors on 30th day at dose 60 mg/kg/day in 10 mice implanted with P388 leukemia cell line; 8/10; format: functional
[14] = system: Mus musculus; experiment: Number of survivors on 60th day at dose 75 mg/kg/day in 7 mice implanted with P388 leukemia cell line for 1,8,15 scheduled days in Exp-1; 6/10; format: functional
[15] = system: Mus musculus; experiment: Number of survivors of DBA2 mice on 30th day after inoculation with L1210 leukemia cell line intravenously at a dose of 55 mg/kg/day; 0/10; format: functional; settings: route intravenous
[16] = system: Mus musculus; experiment: Number of survivors of DBA2 mice on 30th day after inoculation with L1210 leukemia cell line intravenously at a dose of 10 mg/kg/day; 0/10; format: functional; settings: route intravenous
[17] = system: Mus musculus; experiment: Percent increase in life span at dose 8 mg/kg/day in 7 mice implanted with P388 leukemia cell line for 1,8,15 schedule days from Exp-2; format: functional
[18] = system: Mus musculus; experiment: Percent increase in life span of DBA2 mice after inoculation with L1210 leukemia intravenously at a dose of 10 mg/kg per day; format: functional; settings: route intravenous
[19] = system: Mus musculus; experiment: Percent increase in life span at dose 6 mg/kg/day in 10 mice implanted with P388 leukemia cell line for 1st schedule day; format: functional
[20] = system: Mus musculus; experiment: Number of survivors on 60th day at dose 8 mg/kg/day in 7 mice implanted with P388 leukemia cell line for 1,8.15 scheduled days from Exp-1; 0/9; format: functional
[21] = system: Mus musculus; experiment: Number of survivors on 60th day at dose 10 mg/kg/day in 7 mice implanted with P388 leukemia cell line for 1,8.15 scheduled days; 0/10; format: functional
[22] = system: Mus musculus; experiment: Percent increase in life span at dose 4 mg/kg/day in 7 mice implanted with P388 leukemia cell line for 1,8,15 scheduled day from Exp-2; format: functional
[23] = system: Mus musculus; experiment: Number of survivors on 30th day at dose 4 mg/kg/day in 10 mice implanted with P388 leukemia cell line;5/10; format: functional
[24] = system: Mus musculus; experiment: Percent increase in life span at dose 10 mg/kg/day in 10 mice implanted with P388 leukemia cell line; format: functional
Summary of the method: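 Female DBA2 mice inoculated iv on day 0 with 10^4 P388 cells; single iv treatment on day 1 with drug as sulfate salt in physiological saline. Survival followed; %ILS from all deaths and survivors as (T/C × 100) − 100, maximal MST 30 days; survivors counted on days 30 and 60. Most experiments confirmed three times.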

[25] = system: Mus musculus; experiment: Number of survivors on 30th day at dose 7 mg/kg/day in 9 mice implanted with P388 leukemia cell line; 1 /9; format: functional
[26] = system: Mus musculus; experiment: Number of survivors on 30th day at dose 4 mg/kg/day in 10 mice implanted with P388 leukemia cell line; 0 /10; format: functional
[27] = system: Mus musculus; experiment: Number of survivors on 60th day at dose 7 mg/kg/day in 9 mice implanted with P388 leukemia cell line;0/9; format: functional
[28] = system: Mus musculus; experiment: Number of survivors of DBA2 mice on 30th day after inoculation with L1210 leukemia cell line intravenously at a dose of 5.5 mg/kg/day; 0/10; format: functional; settings: route intravenous
[29] = system: Mus musculus; experiment: Number of survivors on 30th day at dose 0.5 mg/kg/day in 10 mice implanted with P388 leukemia cell line; 0/10; format: functional
[30] = system: Mus musculus; experiment: Number of survivors of DBA2 mice on 30th day after inoculation with L1210 leukemia cell line intravenously at a dose of 4.5 mg/kg/day; 0/10; format: functional; settings: route intravenous
[31] = system: Mus musculus; experiment: Number of survivors of DBA2 mice on 60th day after inoculation with L1210 leukemia cell line intraperitoneally at a dose of 2.7 mg/kg/day; 0/10; format: functional; settings: route intraperitoneal
[32] = system: Mus musculus; experiment: Percent increase in life span of DBA2 mice after inoculation with L1210 leukemia intravenously at a dose of 2 mg/kg per day; format: functional; settings: route intravenous
[33] = system: Mus musculus; experiment: Number of survivors on 60th day at dose 2.5 mg/kg/day in 10 mice implanted with P388 leukemia cell line; 0/10; format: functional
[34] = system: Mus musculus; experiment: Number of survivors of DBA2 mice on 30th day after inoculation with L1210 leukemia cell line intravenously at a dose of 2.5 mg/kg/day; 0/11; format: functional; settings: route intravenous
[35] = system: Mus musculus; experiment: Number of survivors of DBA2 mice on 30th day after inoculation with L1210 leukemia cell line intravenously at a dose of 3 mg/kg/day; 0/11; format: functional; settings: route intravenous
[36] = system: Mus musculus; experiment: Number of survivors on 60th day at dose 3 mg/kg/day in 10 mice implanted with P388 leukemia cell line; 0/9; format: functional
[37] = system: Mus musculus; experiment: Percent increase in life span of BDF1 mice after inoculation with P388 leukemia cells intraperitoneally at a dose of 0.30 mg/kg per day for 1-9 scheduled days; settings: P388, ip
[38] = system: Mus musculus; experiment: Number of survivors of DBA2 mice on 60th day after inoculation with L1210 leukemia cell line intraperitoneally at a dose of 0.30 mg/kg/day; 0/10; format: functional; settings: route intraperitoneal

SMILES: CCOC(=O)[C@H](Cc1c[nH]c2ccccc12)NC(=O)[C@@]1(O)[C@H](O)[C@]2(CC)C=CCN3CC[C@@]4(c5cc([C@@]6(C(=O)OC)C[C@H]7C[N@](CCc8c6[nH]c6ccccc86)C[C@](O)(CC)C7)c(OC)cc5N(C)[C@@]14C)[C@@H]32
- Survivors [1]: 1
- Survivors [2]: 1
- ILS [3]: 40% and 108%
- Survivors [4]: 0
- Survivors [5]: 4
- ILS at 75 mg/kg/day [6]: 108%
- Survivors [7]: 7
- Survivors [8]: 0
- ILS at 58 mg/kg/day [9]: 48.7%
- Survivors [10]: 2
- Survivors [11]: 2
- Survivors [12]: 7
- Survivors [13]: 8
- Survivors [14]: 6
- Survivors [15]: 0

SMILES: CCOC(=O)[C@@H](NC(=O)[C@@]1(O)[C@H](O)[C@]2(CC)C=CCN3CC[C@@]4(c5cc([C@@]6(C(=O)OC)C[C@H]7C[N@](CCc8c6[nH]c6ccccc86)C[C@](O)(CC)C7)c(OC)cc5N(C)[C@@]14C)[C@@H]32)[C@@H](C)CC
- Survivors [16]: 0
- ILS at 8 mg/kg/day [17]: > 482%
- ILS at 10 mg/kg/day [18]: 27%
- ILS at 6 mg/kg/day [19]: 74%
- Survivors [20]: 0
- Survivors [21]: 0

SMILES: CC[C@]1(O)C[C@@H]2CN(CCc3c([nH]c4ccccc34)[C@@](C(=O)OC)(c3cc4c(cc3OC)N(C)[C@H]3[C@@](O)(C(=O)OC)[C@H](OC(C)=O)[C@]5(CC)C=CCN6CC[C@]43[C@@H]65)C2)C1 [VINBLASTINE]
- ILS at 4 mg/kg/day [22]: 35%
- Survivors [23]: 5
- ILS at 10 mg/kg/day [24]: 81%
- Survivors [25]: 1
- Survivors [26]: 0
- Survivors [27]: 0

SMILES: CC[C@]1(O)C[C@H]2CN(CCc3c([nH]c4ccccc34)[C@@](C(=O)OC)(c3cc4c(cc3OC)N(C=O)[C@H]3[C@@](O)(C(=O)OC)[C@H](OC(C)=O)[C@]5(CC)C=CCN6CC[C@]43[C@@H]65)C2)C1 [VINCRISTINE]
- Survivors [28]: 0
- Survivors [29]: 0
- Survivors [30]: 0
- Survivors [31]: 0
- ILS at 2 mg/kg/day [32]: 16%

SMILES: CC[C@]1(O)C[C@@H]2CN(CCc3c([nH]c4ccccc34)[C@@](C(=O)OC)(c3cc4c(cc3OC)N(C)[C@H]3[C@@](O)(C(N)=O)[C@H](O)[C@]5(CC)C=CCN6CC[C@]43[C@@H]65)C2)C1 [VINDESINE]
- Survivors [33]: 0
- Survivors [34]: 0
- Survivors [35]: 0
- Survivors [36]: 0
- ILS at 0.3 mg/kg/day [37]: 95%
- Survivors [38]: 0
